Test results published in ChEMBL document CHEMBL5329167, “Design, synthesis and evaluation of halogenated phenazine antibacterial prodrugs targeting nitroreductase enzymes for activation” (RSC Med Chem, 2023).
Values after ≈ are worked out from the molar mass of the structure shown. Active and inactive are the calls of the source. The calls are words filed in the database; no cut-off is given here.

Legend:
Staphylococcus aureus [1] = test: Antibacterial activity against methicillin-resistant Staphylococcus aureus clinical isolate 1 assessed as bacterial growth inhibition incubated for 16 hrs by CLSI based broth microdilution method; format: functional
[2] = Lipophilicity, LogP of compound in octanol-water mixture incubated for 1 hr by UV-vis spectroscopy; format: physicochemical
In short: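 Shake-flask partition: compound in octanol (1% v/v DMSO) mixed with equal volume water, stirred vigorously, left 1 h at room temperature to separate. Octanol-phase concentration measured by UV-Vis at 370 or 380 nm against a serial-dilution standard curve. Water concentration obtained by mass balance; LogP = log10(Coct/Cw). Acetophenone as positive control. Three independent experiments.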

Streptococcus pneumoniae = test: Antibacterial activity against Streptococcus pneumoniae 6303 assessed as bacterial growth inhibition incubated for 16 hrs by CLSI based broth microdilution method; format: functional
In short: (§1)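 CLSI broth microdilution in LB: eleven 2-fold serial dilutions, 0.10–100 µM. DMSO vehicle/negative control diluted from 0.5% v/v. Wells seeded with ~10⁵ cells from log-phase culture (OD₆₀₀ 0.6–0.8), held 16 h at 37 °C. MIC taken as the lowest concentration preventing growth by OD₆₀₀ turbidity. Minimum three independent experiments.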

[3] = Metal chelating activity assessed as formation of phenazine-iron complex measured for 1 to 60 mins by UV-vis spectroscopy; conditions: time 1-60 min
In short: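 Compound from a 10 mM DMSO stock diluted in DMSO in a cuvette, alone or with ammonium iron(II) sulfate hexahydrate (10 mM aqueous stock). Spectra of the compound-only cuvette and the iron-containing cuvette are compared by UV-vis spectrometry to judge phenazine–iron(II) complex formation.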

[4] = Hemolytic activity against red blood cells (unknown origin) at 200 uM; format: toxicity, cell-based, Erythrocyte; conditions: read-out: Activity
Staphylococcus aureus [5] = test: Antibacterial activity against methicillin-resistant Staphylococcus aureus clinical isolate 2 assessed as bacterial growth inhibition incubated for 16 hrs by CLSI based broth microdilution method; format: functional
Staphylococcus aureus [6] = test: Antibacterial activity against methicillin-resistant Staphylococcus aureus 1707 assessed as zone of inhibition at 10 mM incubated for 16 hrs by agar diffusion assay; format: functional
In short: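 Modified Kirby-Bauer disk diffusion. 100 µL MRSA 1707 inoculum (OD₆₀₀ 0.7, ~10⁸ CFU) spread on LB agar and left 30 min. 10 µL of 10 mM DMSO compound solution then pipetted onto the plate. Incubation 16 h at 37 °C; zone of inhibition area (cm²) measured. Three independent experiments.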

Enterococcus faecalis = test: Antibacterial activity against Enterococcus faecalis OG1RF assessed as bacterial growth inhibition incubated for 16 hrs by CLSI based broth microdilution method; format: functional
In short: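 Broth microdilution per CLSI in brain-heart infusion: eleven 2-fold dilutions spanning 0.10–100 µM, with DMSO vehicle/negative control topping at 0.5% v/v. Inoculum ~10⁵ cells/well from log-phase culture (OD₆₀₀ 0.6–0.8). 37 °C, 16 h. MIC is the lowest concentration preventing growth, read as OD₆₀₀ turbidity. At least three independent experiments.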

[7] = system: Staphylococcus epidermidis; test: Antibacterial activity against Staphylococcus epidermidis 12228 assessed as bacterial growth inhibition incubated for 16 hrs by CLSI based broth microdilution method; format: functional; in short: as §1
Staphylococcus aureus [8] = test: Antibacterial activity against Staphylococcus aureus clinical isolate 147 assessed as bacterial growth inhibition incubated for 16 hrs by CLSI based broth microdilution method; format: functional
Staphylococcus aureus [9] = test: Antibacterial activity against methicillin-resistant Staphylococcus aureus BAA-44 assessed as bacterial growth inhibition incubated for 16 hrs by CLSI based broth microdilution method; format: functional
In short: (§2)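 Broth microdilution per CLSI in LB, eleven two-fold serial dilutions spanning 0.10 to 100 µM. Inoculum ~10⁵ cells/well from fresh log-phase culture (OD₆₀₀ 0.6–0.8). MIC taken as lowest concentration preventing growth after 16 h at 37 °C, read by OD₆₀₀ turbidity. DMSO vehicle control, top 0.5% v/v. At least three independent experiments.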

[10] = system: Staphylococcus epidermidis; test: Antibacterial activity against Staphylococcus epidermidis clinical isolate CL-1 assessed as bacterial growth inhibition incubated for 16 hrs by CLSI based broth microdilution method; format: functional
Staphylococcus aureus [11] = test: Antibacterial activity against Staphylococcus aureus clinical isolate 156 assessed as bacterial growth inhibition incubated for 16 hrs by CLSI based broth microdilution method; format: functional
Staphylococcus aureus [12] = test: Antibacterial activity against methicillin-resistant Staphylococcus aureus BAA-1707 assessed as bacterial growth inhibition incubated for 16 hrs by CLSI based broth microdilution method; format: functional; in short: as §2
Enterococcus = test: Antibacterial activity against vancomycin-resistant Enterococcus 700221 assessed as bacterial growth inhibition incubated for 16 hrs by CLSI based broth microdilution method; format: functional
In short: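 Growth scored by OD₆₀₀ turbidity after 16 h at 37 °C; MIC is the lowest concentration preventing growth. DMSO vehicle control up to 0.5% v/v. Three or more independent experiments.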

[13] = system: Staphylococcus epidermidis; test: Antibacterial activity against methicillin-resistant Staphylococcus epidermidis 35984 assessed as bacterial growth inhibition incubated for 16 hrs by CLSI based broth microdilution method; format: functional; in short: as §2
[14] = Cytotoxicity against HEK293 cells incubated for 48 hrs by MTT assay; format: toxicity, cell-based; conditions: human
In short: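 HEK-293 cells (10⁴/well) in DMEM with 10% FBS, penicillin/streptomycin, settled overnight at 37 °C, 5% CO₂. Medium replaced with compound at 0.10–100 µM (2-fold steps); DMSO as negative control. After 48 h at 37 °C, MTT (5 mg/mL stock) added for 3 h. Formazan dissolved in DMSO, OD read at 570 nm. Eight replicates per treatment.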

Staphylococcus aureus [15] = test: Antibacterial activity against methicillin-resistant Staphylococcus aureus 1707 assessed as bacterial growth inhibition incubated for 16 hrs by CLSI based broth microdilution method; format: functional; in short: as §2
Staphylococcus aureus [16] = test: Antibacterial activity against Staphylococcus aureus clinical isolate 138 assessed as bacterial growth inhibition incubated for 16 hrs by CLSI based broth microdilution method; format: functional
Staphylococcus aureus [17] = test: Antibacterial activity against Staphylococcus aureus clinical isolate 129 assessed as bacterial growth inhibition incubated for 16 hrs by CLSI based broth microdilution method; format: functional

## Oc1c(Br)cc(Br)c2nc3ccccc3nc12
Staphylococcus aureus [1]
  MIC: 0.78 µM (≈ 0.276 µg/mL)
[2]
  logP at 1 h: 0.25
Streptococcus pneumoniae
  MIC: 1.17 µM (≈ 0.414 µg/mL)
[3]
  Activity: Active
[4]
  hemolysis at 200 µM: < 1%
Staphylococcus aureus [5]
  MIC: 1.56 µM (≈ 0.552 µg/mL)
Staphylococcus aureus [6]
  diameter of the inhibition zone (DIZ): 5.08 cm2
Enterococcus faecalis
  MIC: 18.8 µM (≈ 6.66 µg/mL)
[7]
  MIC: 2.35 µM (≈ 0.832 µg/mL)

## Cc1cccc2nc3c(OS(=O)(=O)Cc4ccc([N+](=O)[O-])cc4)c(Br)c(Cl)c(Br)c3nc12
Staphylococcus aureus [1]
  MIC: 0.3 µM (≈ 0.18 µg/mL)
Staphylococcus aureus [8]
  MIC: 0.59 µM (≈ 0.355 µg/mL)
[2]
  logP at 1 h: 3.11
Streptococcus pneumoniae
  MIC: 0.15 µM (≈ 0.0902 µg/mL)
[3]
  Activity: Active
Staphylococcus aureus [9]
  MIC: 0.3 µM (≈ 0.18 µg/mL)
[10]
  MIC: 2.35 µM (≈ 1.41 µg/mL)
[4]
  hemolysis at 200 µM: < 1%
Staphylococcus aureus [11]
  MIC: 0.59 µM (≈ 0.355 µg/mL)
Staphylococcus aureus [12]
  MIC: 0.1 µM (≈ 0.0602 µg/mL)
Enterococcus
  MIC: 0.15 µM (≈ 0.0902 µg/mL)
[13]
  MIC: 0.15 µM (≈ 0.0902 µg/mL)
Staphylococcus aureus [5]
  MIC: 0.3 µM (≈ 0.18 µg/mL)
Staphylococcus aureus [6]
  diameter of the inhibition zone (DIZ): 0.87 cm2
[14]
  CC50 at 48 h: 34.1 µM
Enterococcus faecalis
  MIC: 4.69 µM (≈ 2.82 µg/mL)
Staphylococcus aureus [15]
  MIC: 0.1 µM (≈ 0.0602 µg/mL)
[7]
  MIC: 0.59 µM (≈ 0.355 µg/mL)
Staphylococcus aureus [16]
  MIC: 0.39 µM (≈ 0.235 µg/mL)

## CC[C@H]1OC(=O)[C@H](C)[C@@H](O[C@H]2C[C@@](C)(OC)[C@@H](O)[C@H](C)O2)[C@H](C)[C@@H](O[C@@H]2O[C@H](C)C[C@H](N(C)C)[C@H]2O)[C@](C)(O)C[C@@H](C)C(=O)[C@H](C)[C@@H](O)[C@]1(C)O [ERYTHROMYCIN]
Staphylococcus aureus [1]
  MIC: 100 µM (≈ 73.4 µg/mL)
Staphylococcus aureus [17]
  MIC: > 100 µM
Staphylococcus aureus [8]
  MIC: 37.5 µM (≈ 27.5 µg/mL)
[10]
  MIC: > 100 µM
Staphylococcus aureus [11]
  MIC: > 100 µM
Staphylococcus aureus [5]
  MIC: 18.8 µM (≈ 13.8 µg/mL)
Staphylococcus aureus [16]
  MIC: > 100 µM

## COc1cccc(OC)c1C(=O)N[C@@H]1C(=O)N2[C@@H]1SC(C)(C)[C@@H]2C(=O)O [METHICILLIN]
Staphylococcus aureus [1]
  MIC: 37.5 µM (≈ 14.3 µg/mL)
Staphylococcus aureus [17]
  MIC: 37.5 µM (≈ 14.3 µg/mL)
Staphylococcus aureus [8]
  MIC: 6.25 µM (≈ 2.38 µg/mL)
[10]
  MIC: 12.5 µM (≈ 4.76 µg/mL)
Staphylococcus aureus [11]
  MIC: 25 µM (≈ 9.51 µg/mL)
Staphylococcus aureus [5]
  MIC: > 100 µM
Staphylococcus aureus [16]
  MIC: 37.5 µM (≈ 14.3 µg/mL)

## NC[C@H]1O[C@H](O[C@H]2[C@H](O)[C@@H](O[C@H]3O[C@H](CO)[C@@H](O)[C@H](N)[C@H]3O)[C@H](N)C[C@@H]2N)[C@H](N)C[C@@H]1O [TOBRAMYCIN]
Staphylococcus aureus [1]
  MIC: 6.25 µM (≈ 2.92 µg/mL)
Staphylococcus aureus [17]
  MIC: > 100 µM
Staphylococcus aureus [8]
  MIC: 6.25 µM (≈ 2.92 µg/mL)
[10]
  MIC: 1.56 µM (≈ 0.729 µg/mL)
Staphylococcus aureus [11]
  MIC: 12.5 µM (≈ 5.84 µg/mL)
Staphylococcus aureus [5]
  MIC: 6.25 µM (≈ 2.92 µg/mL)
Staphylococcus aureus [16]
  MIC: 12.5 µM (≈ 5.84 µg/mL)

## CN(C)[C@@H]1C(O)=C(C(N)=O)C(=O)[C@@]2(O)C(O)=C3C(=O)c4c(O)cccc4[C@@](C)(O)[C@H]3C[C@@H]12 [TETRACYCLINE]
Staphylococcus aureus [1]
  MIC: 0.1 µM (≈ 0.0444 µg/mL)
Staphylococcus aureus [17]
  MIC: 0.1 µM (≈ 0.0444 µg/mL)
Staphylococcus aureus [8]
  MIC: 0.1 µM (≈ 0.0444 µg/mL)
[10]
  MIC: 25 µM (≈ 11.1 µg/mL)
Staphylococcus aureus [11]
  MIC: 0.15 µM (≈ 0.0667 µg/mL)
Staphylococcus aureus [5]
  MIC: 0.1 µM (≈ 0.0444 µg/mL)
Staphylococcus aureus [16]
  MIC: 0.15 µM (≈ 0.0667 µg/mL)

## Cc1cccc2nc3c(O)c(Br)c(Cl)c(Br)c3nc12
Staphylococcus aureus [1]
  MIC: 0.1 µM (≈ 0.0402 µg/mL)
Staphylococcus aureus [17]
  MIC: 0.1 µM (≈ 0.0402 µg/mL)
Staphylococcus aureus [8]
  MIC: 0.1 µM (≈ 0.0402 µg/mL)
[2]
  logP at 1 h: 0.81
Streptococcus pneumoniae
  MIC: 0.1 µM (≈ 0.0402 µg/mL)
[3]
  Activity: inactive
Staphylococcus aureus [9]
  MIC: 0.15 µM (≈ 0.0604 µg/mL)
[10]
  MIC: 0.39 µM (≈ 0.157 µg/mL)
[4]
  hemolysis at 200 µM: < 1%
Staphylococcus aureus [11]
  MIC: 0.1 µM (≈ 0.0402 µg/mL)
Staphylococcus aureus [12]
  MIC: 0.1 µM (≈ 0.0402 µg/mL)
Enterococcus
  MIC: 0.1 µM (≈ 0.0402 µg/mL)
[13]
  MIC: 0.1 µM (≈ 0.0402 µg/mL)
Staphylococcus aureus [5]
  MIC: 0.15 µM (≈ 0.0604 µg/mL)
Staphylococcus aureus [6]
  diameter of the inhibition zone (DIZ): 3.85 cm2
[14]
  CC50 at 48 h: 18.3 µM
Enterococcus faecalis
  MIC: 0.39 µM (≈ 0.157 µg/mL)
Staphylococcus aureus [15]
  MIC: 0.1 µM (≈ 0.0402 µg/mL)
[7]
  MIC: 0.1 µM (≈ 0.0402 µg/mL)
Staphylococcus aureus [16]
  MIC: 0.1 µM (≈ 0.0402 µg/mL)

## O=[N+]([O-])c1ccc(CS(=O)(=O)Oc2c(Br)cc(Br)c3nc4ccccc4nc23)cc1
Staphylococcus aureus [1]
  MIC: 3.13 µM (≈ 1.73 µg/mL)
Staphylococcus aureus [17]
  MIC: 6.25 µM (≈ 3.46 µg/mL)
Staphylococcus aureus [8]
  MIC: 6.25 µM (≈ 3.46 µg/mL)
[2]
  logP at 1 h: 0.42
Streptococcus pneumoniae
  MIC: 4.69 µM (≈ 2.59 µg/mL)
[3]
  Activity: inactive
Staphylococcus aureus [9]
  MIC: 1.56 µM (≈ 0.863 µg/mL)
[10]
  MIC: 6.25 µM (≈ 3.46 µg/mL)
[4]
  hemolysis at 200 µM: < 1%
Staphylococcus aureus [11]
  MIC: 6.25 µM (≈ 3.46 µg/mL)
Staphylococcus aureus [12]
  MIC: 0.78 µM (≈ 0.431 µg/mL)
Enterococcus
  MIC: 9.38 µM (≈ 5.19 µg/mL)
[13]
  MIC: 4.69 µM (≈ 2.59 µg/mL)
Staphylococcus aureus [5]
  MIC: 2.35 µM (≈ 1.3 µg/mL)
Staphylococcus aureus [6]
  diameter of the inhibition zone (DIZ): 1.13 cm2
[14]
  CC50 at 48 h: 51.7 µM
Enterococcus faecalis
  MIC: 37.5 µM (≈ 20.7 µg/mL)
Staphylococcus aureus [15]
  MIC: 0.78 µM (≈ 0.431 µg/mL)
[7]
  MIC: 4.69 µM (≈ 2.59 µg/mL)
Staphylococcus aureus [16]
  MIC: 4.69 µM (≈ 2.59 µg/mL)
